{"source": "ChEMBL document CHEMBL4431351", "about": "“1,2-Benzisoselenazol-3(2H)-one Derivatives As a New Class of Bacterial Urease Inhibitors” (J Med Chem, 2016)", "key": {"Sporosarcina pasteurii [1]": {"test_system": "Sporosarcina pasteurii", "assay": "Competitive inhibition of Sporosarcina pasteurii CCM 2056 urease using urea as substrate assessed as ammonia levels after 120 mins by Lineweaver-Burk plot analysis", "outline": "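Purified native S. pasteurii urease (113.5 pM final) preincubated with rising inhibitor levels in 3 mM phosphate buffer pH 7.5, 37°C, until equilibrium; urea 1–60 mM then added. Initial rates measured by phenol-hypochlorite ammonia read-out; mode and constants from Lineweaver-Burk plots using at least 5 inhibitor concentrations.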"}, "Sporosarcina pasteurii [2]": {"test_system": "Sporosarcina pasteurii", "assay": "Reversible inhibition of Sporosarcina pasteurii CCM 2056 urease using urea as substrate assessed as ammonia levels after 120 mins by fast dilution assay"}, "[3]": {"assay": "Steady state inhibition of Sporosarcina pasteurii CCM 2056 urease using urea as substrate assessed as inhibition constant for final enzyme conformation-inhibitor complex by measuring ammonia levels after 120 mins by phenol-hypochlorite method", "outline": "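S. pasteurii urease (113.5 pM final) added to stirred mixtures with 25 mM urea and varied inhibitor (water or DMF), 3 mM phosphate pH 7.5, 37°C. Ammonia sampled over 120 min by phenol-hypochlorite. Progress curves fitted to integrated slow-binding equation. Ki and Ki* derived using Km and Vmax of uninhibited enzyme.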"}, "[4]": {"molecular_target": "T1, Urease subunit alpha/Urease subunit beta (Helicobacter pylori (strain ATCC 700392 / 26695) (Campylobacterpylori), UniProt P69996+P14916)", "T1 sequence (P69996 whole entry)": "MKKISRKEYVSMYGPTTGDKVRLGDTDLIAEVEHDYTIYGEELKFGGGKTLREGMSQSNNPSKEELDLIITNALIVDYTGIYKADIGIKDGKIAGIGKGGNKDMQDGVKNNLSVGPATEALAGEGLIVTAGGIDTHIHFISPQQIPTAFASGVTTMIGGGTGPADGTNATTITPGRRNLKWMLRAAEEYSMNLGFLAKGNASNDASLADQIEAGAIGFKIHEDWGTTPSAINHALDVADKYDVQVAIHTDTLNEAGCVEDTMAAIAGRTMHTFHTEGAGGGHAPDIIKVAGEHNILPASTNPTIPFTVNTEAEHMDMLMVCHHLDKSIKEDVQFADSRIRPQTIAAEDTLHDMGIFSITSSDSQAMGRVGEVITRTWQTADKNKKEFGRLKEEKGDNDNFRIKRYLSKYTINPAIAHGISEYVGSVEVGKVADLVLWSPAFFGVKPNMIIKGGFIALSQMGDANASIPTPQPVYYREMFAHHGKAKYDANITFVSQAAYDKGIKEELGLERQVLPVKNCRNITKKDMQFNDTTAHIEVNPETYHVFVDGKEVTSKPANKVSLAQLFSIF", "T1 sequence (P14916 whole entry)": "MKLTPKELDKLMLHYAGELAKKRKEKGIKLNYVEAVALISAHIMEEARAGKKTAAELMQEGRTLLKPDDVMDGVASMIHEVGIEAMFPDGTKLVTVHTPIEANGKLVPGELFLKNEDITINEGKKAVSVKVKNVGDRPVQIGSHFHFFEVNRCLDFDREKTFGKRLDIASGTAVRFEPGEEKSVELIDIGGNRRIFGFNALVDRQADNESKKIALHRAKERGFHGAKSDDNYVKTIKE", "assay": "Inhibition of recombinant Helicobacter pylori urease expressed in Escherichia coli rosetta DE3 using urea as substrate assessed as transformed cell urea splitting activity after 2 hrs by Berthelot assay", "outline": "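E. coli Rosetta pGEM::ureOP cells grown in LB with ampicillin at 37°C, induced with 0.75 mM IPTG and 0.75 mM Ni²⁺ for 24 h at 22°C, then washed thrice in PBS. Cells (1×10⁹ cfu/mL final) start the reaction in 10 mM PBS with 5 mM urea and inhibitor. Timed aliquots read by Berthelot; triplicate.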"}, "[5]": {"molecular_target": "T1, Urease subunit alpha/Urease subunit beta", "assay": "Inhibition of recombinant Helicobacter pylori urease expressed in Escherichia coli rosetta DE3 using urea as substrate assessed as transformed cell urea splitting activity preincubated for 2 hrs followed by substrate addition measured after 2 hrs by Berthelot assay", "outline": "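Induced, PBS-washed E. coli Rosetta pGEM::ureOP cells (1×10⁹ cfu/mL) held 2 h with inhibitor in 10 mM PBS. Urea then added to 5 mM. Ammonia in timed aliquots measured by Berthelot assay against an inhibitor-free reference. DMF effect checked. Three repeats.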"}, "[6]": {"molecular_target": "T1, Urease subunit alpha/Urease subunit beta", "assay": "Inhibition of urease in Helicobacter pylori J99 in Brucella broth using urea as substrate after 2 hrs by Berthelot assay", "type": "protein-complex assay", "outline": "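H. pylori J99 passaged on blood Columbia agar, microaerophilic, 37°C. Then grown 48 h in Brucella broth with 5% FBS and 1% IsoVitalex, spun once and resuspended in 10 mM PBS pH 7.2 without washing. About 1×10⁷ cfu/mL added to PBS with 5 mM urea and inhibitor. Berthelot ammonia read-out, triplicate.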"}, "[7]": {"molecular_target": "T1, Urease subunit alpha/Urease subunit beta", "assay": "Inhibition of urease in Helicobacter pylori J99 in Brucella broth using urea as substrate preincubated for 2 hrs followed by substrate addition measured after 2 hrs by Berthelot assay", "type": "protein-complex assay", "outline": "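Unwashed H. pylori J99 cells from 48 h Brucella broth culture (5% FBS, 1% IsoVitalex), resuspended in 10 mM PBS pH 7.2, about 1×10⁷ cfu/mL. Cells preincubated 2 h with inhibitor before 5 mM urea was added. Timed aliquots assayed by Berthelot method; three repeats.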"}}, "note": "The source made the active and inactive calls. No cut-off for these calls is given here."}
{"compound": "O=C(Oc1ccccc1)c1ccccc1[Se][Se]c1ccccc1C(=O)Oc1ccccc1", "values": [{"measurement": "competitive inhibition (qualitative call)", "setting": "Sporosarcina pasteurii [1]", "value": "Active"}, {"measurement": "reversible inhibition (qualitative)", "setting": "Sporosarcina pasteurii [2]", "value": "Active"}, {"measurement": "Ki", "setting": "[3]", "value": 528, "unit": "nM"}, {"measurement": "IC50", "setting": "[4]", "value": "Not Active"}, {"measurement": "IC50", "setting": "[5]", "value": "Not Active"}, {"measurement": "IC50", "setting": "[6]", "value": "Not Active"}, {"measurement": "IC50", "setting": "[7]", "value": "Not Active"}]}
